ChEMBL document CHEMBL4130559, “Structure-Based Discovery of Thiosemicarbazone Metalloproteinase Inhibitors for Hemorrhage Treatment in Snakebites” (ACS Med Chem Lett, 2017)

Assays:
[1] = target: T1, Snake venom metalloproteinase neuwiedase (Bothrops pauloensis, UniProt Q9I9R4); experiment: Inhibition of Bothrops pauloensis MP1 assessed as reduction in azocaseinolytic activity after 30 mins
T1 sequence (Q9I9R4 whole entry): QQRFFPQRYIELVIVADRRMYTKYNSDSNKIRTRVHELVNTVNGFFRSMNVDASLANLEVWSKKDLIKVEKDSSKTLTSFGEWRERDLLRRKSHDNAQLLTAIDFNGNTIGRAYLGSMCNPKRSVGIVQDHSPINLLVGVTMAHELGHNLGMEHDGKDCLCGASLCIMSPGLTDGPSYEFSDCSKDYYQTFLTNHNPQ
In short: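 Purified BpMP-I (7.5 μg per reaction) was preincubated with compound for 30 min at 37 °C. It was then added to azocasein (1 mg/mL) in 0.05 M Tris–HCl pH 7.8 with 0.15 M NaCl and incubated for 30 min at 37 °C. The reaction was stopped with 20% TCA, held 30 min at room temperature and centrifuged. Supernatant was read at A405. IC50 is the concentration giving 50% loss of azocaseinolytic activity.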

Snake venom [2] = experiment: Antihemorrhagic activity in Bothrops pauloensis crude venom injected Swiss mouse assessed as reduction in hemorrhagic halo at 1:20 venom to compound ratio administered via intradermal route; format: functional
Snake venom [3] = experiment: Antihemorrhagic activity in Bothrops pauloensis crude venom injected Swiss mouse assessed as reduction in hemorrhagic halo at 1:1 venom to compound ratio administered via intradermal route; format: functional; set-up: scale not given: the % may be the effect or the level left
Snake venom [4] = experiment: Antihemorrhagic activity in Bothrops pauloensis crude venom injected Swiss mouse assessed as reduction in hemorrhagic halo at 1:5 venom to compound ratio administered via intradermal route; format: functional; set-up: scale not given: the % may be the effect or the level left
Snake venom [5] = experiment: Antihemorrhagic activity in Bothrops pauloensis crude venom injected Swiss mouse assessed as reduction in hemorrhagic halo at 1:10 venom to compound ratio administered via intradermal route; format: functional; set-up: scale not given: the % may be the effect or the level left
Snake venom [6] = experiment: Antihemorrhagic activity in Bothrops pauloensis crude venom injected Swiss mouse assessed as reduction in hemorrhagic halo at 1:1 to 1:20 venom to compound ratio administered via intradermal route; format: functional
Snake venom [7] = experiment: Antihemorrhagic activity in Bothrops pauloensis crude venom injected Swiss mouse assessed as reduction in hemorrhagic halo at 1:10 venom to compound ratio administered via intradermal route 10 mins after venom injection; format: functional; set-up: scale not given: the % may be the effect or the level left
In short: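 Treatment protocol in Swiss male mice (n = 4, 18–22 g). B. pauloensis crude venom (16.3 μg, two minimum hemorrhagic doses) was injected intradermally in the dorsal region. Compound followed 10 min later by the same route at 1:10 venom/compound (w/w). At 150 min the mice were anesthetized and killed, and the skin halo was measured by caliper. Results are percent inhibition versus venom-only controls, mean ± SD.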

SMILES: NC(=O)N/N=C/c1cccc(O)c1
- IC50 [1]: Not Active

SMILES: c1cnc2c(c1)ccc1cccnc12 [PHENANTHROLINE]
- IC50 ([1]; read-out: IC50): 0.47 mM

SMILES: COc1ccc(/C=N/NC(N)=S)cc1
- IC50 ([1]; read-out: IC50): 3.01 mM

SMILES: COc1ccc(/C(CCC(=O)O)=N/NC(N)=S)cc1
- IC50 ([1]; read-out: IC50): 0.0791 mM
- inhibition (INH) (Snake venom [2]): 43%

SMILES: NC(=O)N/N=C/c1ccc(O)cc1O
- IC50 [1]: Not Active

SMILES: COc1ccc(/C(CCCC(=O)O)=N/NC(N)=S)cc1
- IC50 ([1]; read-out: IC50): 0.00177 mM
- Activity (Snake venom [3]): 41%
- Activity (Snake venom [4]): 84%
- Activity (Snake venom [5]): 100%
- Activity (Snake venom [6]): Dose-dependent effect
- Activity (Snake venom [7]): 31%
- inhibition (INH) (Snake venom [2]): 100%

SMILES: NC(=O)N/N=C/c1ccc(Cl)cc1
- IC50 [1]: Not Active

SMILES: NC(=S)N/N=C/c1ccc(Cl)cc1
- IC50 ([1]; read-out: IC50): 4.25 mM

SMILES: NC(=S)N/N=C/c1ccccc1 [PHENYLTHIOSEMICARBAZONE]
- IC50 ([1]; read-out: IC50): 4.22 mM

SMILES: COc1ccc(/C=N/NC(N)=S)cc1O
- IC50 ([1]; read-out: IC50): 3.41 mM

SMILES: NC(=S)N/N=C/c1ccc(Br)cc1
- IC50 ([1]; read-out: IC50): 3.14 mM

SMILES: COc1ccc(/C=N/NC(N)=O)cc1
- IC50 [1]: Not Active

SMILES: NC(=O)N/N=C/c1ccc(C(=O)O)cc1
- IC50 [1]: Not Active

SMILES: NC(=O)N/N=C/c1ccc(O)cc1
- IC50 [1]: Not Active
